Screens: PubChem BioAssay, The Scripps Research Institute Molecular Screening Center
GalR3 antag = GalR3 antagonists in HEK293 cells, primary screen, cell-based, fluorescence readout | Galanin receptor type 3 (Homo sapiens), O60755 | HEK293 GalR3-CNG cAMP membrane potential fluorescence; galR3 body fused to GalR1 C-terminus | inhibition, % at 3 µM | hit rate 0.44% among 360,000 | AID 651719, 2012;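 active = inhibition above the screen-wide average plus 3 SD, cut at about 13% in these data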;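 also: forskolin and galanin both at EC90 stimulate the cells; cAMP rise reported by CNG channel membrane potential dye signal; 0% = forskolin plus galanin with DMSO and 100% = forskolin alone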
Target sequence (O60755 1-299 limits assumed): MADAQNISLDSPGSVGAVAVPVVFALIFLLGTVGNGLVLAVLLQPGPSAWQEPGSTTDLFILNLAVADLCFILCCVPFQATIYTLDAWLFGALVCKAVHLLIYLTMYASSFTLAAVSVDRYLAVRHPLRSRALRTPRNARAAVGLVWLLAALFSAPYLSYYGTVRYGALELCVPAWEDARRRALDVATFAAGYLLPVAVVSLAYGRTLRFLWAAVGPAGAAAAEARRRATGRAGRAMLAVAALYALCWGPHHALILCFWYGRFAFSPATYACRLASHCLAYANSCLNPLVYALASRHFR
OX1R antag-1 = OX1R (HCRTR1) antagonists, primary screen, fluorescence, CHO/OX1R cells, Fluo-8 calcium, orexin A; Orexin/Hypocretin receptor type 1 (Homo sapiens), O43613; Fluo-8 calcium fluorescence; inhibition, % at 5 µM; hit rate 0.43% among 330,000; AID 434989, 2010;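 active = inhibition above its plate's threshold, mean inhibition of all tested compounds on the plate plus 3 SD, cut at about 37% in these data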;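 also: 0% = orexin A challenge wells and 100% = SB-334867-A antagonist wells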
CHO parental Ca = ATP-evoked calcium signal inhibitors, parental CHO, primary screen, counter-screen for OX1R antagonist project, cell-based, fluorescence, Fluo-8 calcium dye; hit rate 0.63% among 330,000; inhibition, % at 5.6 µM; parental CHO-K1, ATP-induced calcium, Fluo-8 fluorescence;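 active = inhibition above that plate's mean sample inhibition plus 3 SD, cut at about 26% in these data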;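 also: 0% = ATP-challenged DMSO wells and 100% = DMSO wells without ATP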
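Assay system: parental CHO cells; Read-out basis: percent inhibition of ATP-evoked calcium rise, normalized to controls; Benchmarks: ATP and no-ATP DMSO wells; Compound dosing: single nominal dose of 5.6 µM per compound; Signal: Fluo-8 calcium dye fluorescence; Also added: ATP as calcium-mobilizing challenge; Repeats: singlicate.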
OX1R antag-2 = antagonists of human orexin 1 receptor (OX1R); AID 485270, 2010; inhibition, % at 6.6 µM; hit rate 1.8% among 330,000; Orexin/Hypocretin receptor type 1 (Homo sapiens), O43613; OX1R-expressing cells, FRET antagonist read-out; in the data active = inhibition mostly above about 38%, no sharp cut-off; inactive = mostly below about 40%;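 also: 0% = agonist challenge alone and 100% = reference antagonist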
GPR7 antag = GPR7 receptor antagonists, primary screen, cell-based, fluorescence, single concentration. Neuropeptides B/W receptor type 1 (Homo sapiens), P48145. GPR7-expressing cells, fluorescence antagonist assay. inhibition, % at 4.4 µM. hit rate 1.1% among 290,000. AID 1861, 2009; in the data active = inhibition above about 16%, passing the limit was not always enough;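 also: cells stimulated with the agonist NPW; 0% = agonist with vehicle and 100% = vehicle without agonist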
Target sequence (P48145 whole entry, looked up): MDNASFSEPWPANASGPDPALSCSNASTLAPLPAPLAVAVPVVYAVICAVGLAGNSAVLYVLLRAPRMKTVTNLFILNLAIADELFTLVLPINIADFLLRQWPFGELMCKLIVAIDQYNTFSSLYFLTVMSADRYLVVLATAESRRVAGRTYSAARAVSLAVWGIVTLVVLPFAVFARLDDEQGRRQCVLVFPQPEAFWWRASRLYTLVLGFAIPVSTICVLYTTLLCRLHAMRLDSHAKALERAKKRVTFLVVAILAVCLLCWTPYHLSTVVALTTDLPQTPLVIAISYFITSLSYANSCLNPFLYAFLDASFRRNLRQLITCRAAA
GPR7 antag cf = GPR7 receptor antagonists, confirmation, cell-based, fluorescence, single concentration; shares compounds with GPR7 antag; GPR7-expressing cells, calcium fluorescence antagonist mode; inhibition, % at 4.4 µM; hit rate 52% among 2,400; in the data active = inhibition above about 24%;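 also: stimulated with the GPR7 agonist NPW; 0% = agonist plus vehicle and 100% = vehicle alone without agonist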
MCHR1 antag = MCHR1 antagonists in cells, counter-screen for GPR7 antagonist project, cell-based, fluorescence, human | shares compounds with GPR7 antag | MCHR1-expressing cells, fluorescence antagonist assay | inhibition, % at 4.4 µM | hit rate 62% among 2,400 | AID 2148, 2009; in the data active = inhibition above about 22%;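 also: 0% = vehicle with agonist and 100% = vehicle without agonist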
Numbers without * were called inactive; . = not tested or not shown. An excerpt weighted towards active compounds, which were near 3.1% of everything screened.

SMILES | GalR3 antag | OX1R antag-1 | CHO parental Ca | OX1R antag-2 | GPR7 antag | GPR7 antag cf | MCHR1 antag
CCCCn1c(N)c(N(CCOC)C(=O)CCNC(=O)c2ccccc2Cl)c(=O)[nH]c1=O | 1 | 5 | -6 | 8 | 26* | -4 | -2
COc1cccc(OCC(=O)Nc2ccccc2NC(C)=O)c1 | -3 | -8 | 1 | 10 | 0 | . | .
O=C(N/N=C/c1cc(Br)c(Br)o1)c1cc2ccccc2o1 | -2 | -2 | 15 | 62* | 8 | . | .
CCSCCOC(=O)C1=C(C)N(C)C(=O)NC1c1cc(OC)ccc1OC (stereo unspecified) | -1 | -10 | -13 | 14 | 23* | -5 | 10
Cc1cccc(OCc2nc(C#N)c(N3CCCC3)o2)c1 | 2 | -3 | -15 | 11 | -1 | . | .
Cc1ccc(NC(=O)c2ccc(NCCN)c([N+](=O)[O-])c2)cc1Cl | -6 | -11 | -3 | 10 | 8 | . | .
O=C(CC(C(=O)N1CCc2ccccc21)n1ccnc1)NCC1CCCO1 (stereo unspecified) | -5 | -11 | 0 | 25 | 24* | 4 | 4
CCN1C(=O)c2cccc3c(S(=O)(=O)Nc4ccncc4)ccc1c23 | . | -19 | -2 | 18 | 3 | . | .
COc1ccccc1NC(=O)C(C)Sc1nc2ccccc2c(=O)n1CC1CCCO1 (stereo unspecified) | -4 | -27 | -27 | 7 | . | . | .
COc1ccc(CCNC(=O)Cc2cc3c(cc2[N+](=O)[O-])OCO3)cc1OC | 1 | . | . | . | . | . | .
CN(C)CC(CCC(CN(C)C)C(O)(c1ccccc1)c1ccccc1)C(O)(c1ccccc1)c1ccccc1 (stereo unspecified) | -5 | . | . | . | 53* | 61* | 68*
CSc1nnc(C)c(=O)n1COC(=O)COc1ccc(Cl)cc1Cl | -4 | -11 | 14 | 19 | -2 | . | .
CCCCn1cnc2c(=S)nc(N)[nH]c21 | -4 | -12 | -7 | 10 | -16 | . | .
CC(C)CCC1(CCNC(C)c2cccs2)CCOC(C)(C)C1 (stereo unspecified) | -6 | -31 | -16 | 12 | 23* | 16 | 5
CCCC(C(=O)NC1CCCC1)N(CC1CCCO1)C(=O)CNS(=O)(=O)c1ccc(F)cc1 (stereo unspecified) | -5 | -22 | -13 | 13 | -3 | . | .
S=c1[nH]c2ccc(Cc3ccc4[nH]c(=S)[nH]c4c3)cc2[nH]1 | -4 | 8 | -3 | 12 | -20 | . | .
COc1ccc(NC2=C(NCCO)C(=O)c3ccccc3C2=O)cc1 | -6 | 1 | -3 | 23 | 2 | . | .
COc1cccc(-n2ccnc2SCC(=O)Nc2ccccc2F)c1 | 0 | -9 | 4 | 5 | 21* | 18 | 3
Cc1ccc(S(=O)(=O)n2nc(-n3c(C)ccc3C)c3c(F)cccc32)c2ccccc12 | 0 | -2 | -8 | 1 | -15 | . | .
O=C(Cn1nc(Cc2ccncc2)c2ccccc2c1=O)Nc1cccnc1Cl | -4 | -7 | -2 | 8 | -10 | . | .
COc1ccc(OC)c2sc(N(CCN(C)C)C(=O)/C=C/c3cccs3)nc12 | -12 | 16 | 10 | 10 | 31* | 13 | 19
c1ccc(-n2ncc3c(NCc4ccco4)ncnc32)cc1 | -4 | -3 | 4 | 13 | 24* | 48* | 44*
Cn1nc(C(=O)Nc2nc3ccccc3[nH]2)ccc1=O | -1 | 2 | -13 | 18 | 0 | . | .
COC(=O)/C(C#N)=C/c1c[nH]c2ccccc12 | -6 | 1 | -5 | 30 | -12 | . | .
O=c1c2ccc([N+](=O)[O-])cc2ncn1CCOc1ccc(Cl)cc1 | -5 | -6 | -14 | 31 | 26* | 44* | 62*
SMILES | GalR3 antag | OX1R antag-1 | CHO parental Ca | OX1R antag-2 | GPR7 antag | GPR7 antag cf | MCHR1 antag
COC(=O)c1c(-c2ccc(OC)cc2)c2c(c3c4cc(F)ccc4n(S(=O)(=O)c4ccc(C)cc4)c13)C(=O)N(C)C2 | -6 | . | . | . | . | . | .
CCCCNCC(O)(c1ccc(Cl)cc1)c1ccc(Cl)cc1 | -9 | -14 | -22 | 46 | 27* | 55* | 64*
CC(C)c1ccc(N=Cc2c(O)c3ccccc3oc2=O)cc1 | -9 | -21 | -20 | 20 | -23 | . | .
COCc1ccc(CN2CCC(C(=O)Nc3cccc(-c4cccc(Cl)c4)c3)CC2)o1 | -7 | 74* | 61* | 12 | 27* | 41* | 82*
O=C(CNC(=O)c1cccc(F)c1)N/N=C/c1cccs1 | -9 | -17 | -1 | 9 | -11 | . | .
CC(C)CN(C(=O)CSc1n[nH]c(-c2cccs2)n1)C1CCS(=O)(=O)C1 (stereo unspecified) | 0 | -12 | -7 | -2 | . | . | .
CCCCN(CCCC)Cc1ccc(C(=O)NNC(=O)Nc2ccccc2)o1 | -5 | -19 | 8 | 13 | -19 | . | .
CCOc1ccc(-c2nnc3n2N=C(c2ccc(OC)cc2)CS3)cc1 | 1 | -25 | -9 | 10 | -9 | . | .
CN(CC(=O)Nc1ccc(Cl)c(C(F)(F)F)c1)C(=O)c1cnccn1 | -4 | -5 | 1 | 6 | . | . | .
O=C(c1cc(-c2cccnc2)nc2ccccc12)N1CCCc2ccccc21 | -8 | -44 | -14 | 15 | 24* | 5 | 23*
CCCN(CC(=O)Nc1cccc(Br)c1)CC(=O)Nc1ccc(F)c(F)c1F | -4 | -19 | -16 | 9 | 23* | 31* | 47*
CC(C(=O)Nc1ccc2c(c1)OCCO2)c1ccc([N+](=O)[O-])cc1 (stereo unspecified) | 5 | 25 | 31* | 3 | 47* | 70* | 51*
CCN1/C(=C/C=C/c2oc3ccc4ccccc4c3[n+]2CC)Oc2ccc3ccccc3c21 | . | 76* | 64* | 14 | 45* | 55* | 58*
COc1ccc(C(=O)c2c(C)c3ccccc3n2CC(O)CNC(C)C)cc1 (stereo unspecified) | -11 | -20 | -14 | 5 | 21* | 12 | 18
O=C(NC1CC1)C1CCN(S(=O)(=O)c2cc([N+](=O)[O-])ccc2Cl)CC1 | -7 | -12 | -12 | 16 | . | . | .
COc1ccc2oc(C(=O)OCC(=O)N(C)CC(=O)Nc3ccc(F)cc3)c(C)c2c1 | -2 | -5 | -23 | 25 | . | . | .
COCCNC(=O)c1ccc(CSc2nc3ccccc3s2)cc1 | -3 | -8 | -9 | 30 | 31* | -8 | 28*
Cc1ccc(NCC(=O)N/N=C/c2ccc(OC(=O)c3ccco3)cc2)cc1 | -1 | 2 | -14 | 3 | 31* | 31* | 11
